Source: ChEMBL document CHEMBL1153796, “Isoprenylated chromone derivatives from the plant endophytic fungus Pestalotiopsis fici” (J Nat Prod, 2009)

What was measured:
[1] = test system: HeLa; assay: Cytotoxicity against human HeLa cells after 48 hrs by MTT assay; format: functional, cell-based
How it was run: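 Cells plated at 10^4/well and allowed to attach overnight. Exposed to compound dilutions from DMSO stock (vehicle 0.2% DMSO) for 4 h at 37 °C, then grown 48 h in fresh DMEM. MTT at 0.5 mg/mL added for 3 h, formazan dissolved in DMSO, absorbance at 540 nm; 5-fluorouracil as positive control.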

[2] = test system: Human immunodeficiency virus 1; assay: Antiviral activity against HIV1 infected human C8166 cells assessed as inhibition of viral replication after 4 days by p24 antigen capture ELISA; format: functional, organism-based; conditions: Human immunodeficiency virus 1, C8166, 96 h
[3] = test system: MCF7; assay: Cytotoxicity against human MCF7 cells after 48 hrs by MTT assay; format: functional, cell-based; conditions: MCF7, 48 h
[4] = test system: C8166; assay: Cytotoxicity against human C8166 cells after 4 days by MTT assay; format: cell-based; conditions: C8166, 96 h
How it was run: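 C8166 cells seeded at 3 × 10^4/well with various compound concentrations in triplicate, 37 °C, 5% CO2, run alongside the HIV-1 assay.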

| SMILES | IC50 [1] [µM] | EC50 [2] [µM] | IC50 [3] [µM] | CC50 [4] [µM] |
| --- | --- | --- | --- | --- |
| CC(C)=CC=C1C2=C(C[C@H](O)[C@@H]1O)C(=O)CC(C)(C)O2 (mixture of isomers) | > 144 | 89.2 | > 144 | – |
| O=c1[nH]cc(F)c(=O)[nH]1 [FLUOROURACIL] | 10 | – | – | – |
| CC(C)=CC[C@]12O[C@H]1[C@@H](O)CC1=C2OC(C)(C)CC1=O [PESTALOFICIOL F] | > 144 | > 100 | > 144 | – |
| CC1(C)CC(=O)C2=C(O1)C1=C[C@@H](C(C)(C)O)O[C@H]1[C@@H](O)C2 [PESTALOFICIOL I] | > 136 | > 100 | 136 | – |
| CC(C)=CCc1cc(O)cc2c1OC(C)(C)CC2=O [PESTALOFICIOL J] | 21.2 | 8 | > 154 | > 100 |
| CC(=O)OC1=CC(C)(C)Oc2c(CC=C(C)C)cc(O)cc21 [PESTALOFICIOL K] | 99.3 | 78.2 | > 132 | – |
| COC(=O)c1cc(OC)cc(O)c1C(=O)c1c(O)cc(C)c(C2=CC(C)(C)Oc3c(CC=C(C)C)cc(O)cc32)c1O [PESTALOFICIOL L] | 8.7 | > 100 | 17.4 | – |
